Test results as given in publication PMC13102995 (Biomedicine & Pharmacotherapy, 2026).
Read-outs that look alike come from different tables or passages of the source.

Key:
PLCγ = assay: TG-induced store-operated calcium; type: cell-based, human; conditions: U73122 2 µM, 1 h; 1 µM TG; HaCaT; mean ± SEM, N = 2
Method in brief: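 HaCaT on coverslips used 48 h after plating, loaded with 6 µg/mL Fluo-4 AM/0.05% Pluronic plus test compound (100 µM), 0.1% DMSO or 2 µM U73122 for 1 h, then washed ≥20 min. In Ca2+-free solution, 1 µM thapsigargin/0.1 mM EGTA for 3 min, then 2 mM Ca2+ to trigger SOC entry. Cells ≥20 AFU analysed; ΔFSOC/ΔFTG normalised to vehicle.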

[1] = test system: neonatal rat dorsal root ganglion (DRG) neurons; type: cell-based; conditions: U73122 5 µM, 1 h; 500 nM capsaicin pulses, 1 µM BK
Method in brief: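 DRG neurons from 3–5-day-old Wistar rats, collagenase IA digested (2.5 mg/mL, 1 h), grown 48 h on 60-electrode arrays (poly-L-lysine/laminin) with NGF and cytosine arabinoside. Test compound (100 µM) or 0.1% DMSO pre-incubated 1 h in serum medium without NGF; PLC inhibitor at 5 µM. Three 30-s pulses of 500 nM capsaicin (P1–P3); bradykinin used at 1 µM.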

PLCβ [2] = assay: PIP2 imaging: BK-induced PLCδ-PH-GFP translocation in HEK293T cells; type: cell-based, Human; conditions: PL2003 100 µM, U73122 2 µM, PL2204 1–100 µM; versus vehicle
Method in brief: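 HEK293T transfected with PLCδ-PH-GFP, replated 24 h later on poly-D-lysine and imaged after another 24 h. Pre-incubation 1 h with test compound (1, 10, 100 µM), vehicle or 2 µM U73122. Baseline 30 s in Ca2+-containing solution, pH 7.4, then 250 nM bradykinin for 2 min. Translocation = ΔF/F0; time to maximum timed from onset; IC50 from Hill-equation fit.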

PLCβ [3] = type: cell-based, Human; conditions: U73122 2 µM, HEK293, mean ± SEM; for inhibition of ACh-induced intracellular Ca2+ response: 1 h, 1 µM ACh
[4] = Solubility and aggregation observed on preparation of the peptides; type: physicochemical; conditions: observation
PLCβ3 = target: T1, PLCβ3 (Homo sapiens, UniProt Q01970); assay: Surface plasmon resonance binding to pulled-down PLCβ3; conditions: 12.5–200 µM, multi-cycle, HBS-EP+ buffer, 25 °C
T1 sequence (Q01970 1-1234): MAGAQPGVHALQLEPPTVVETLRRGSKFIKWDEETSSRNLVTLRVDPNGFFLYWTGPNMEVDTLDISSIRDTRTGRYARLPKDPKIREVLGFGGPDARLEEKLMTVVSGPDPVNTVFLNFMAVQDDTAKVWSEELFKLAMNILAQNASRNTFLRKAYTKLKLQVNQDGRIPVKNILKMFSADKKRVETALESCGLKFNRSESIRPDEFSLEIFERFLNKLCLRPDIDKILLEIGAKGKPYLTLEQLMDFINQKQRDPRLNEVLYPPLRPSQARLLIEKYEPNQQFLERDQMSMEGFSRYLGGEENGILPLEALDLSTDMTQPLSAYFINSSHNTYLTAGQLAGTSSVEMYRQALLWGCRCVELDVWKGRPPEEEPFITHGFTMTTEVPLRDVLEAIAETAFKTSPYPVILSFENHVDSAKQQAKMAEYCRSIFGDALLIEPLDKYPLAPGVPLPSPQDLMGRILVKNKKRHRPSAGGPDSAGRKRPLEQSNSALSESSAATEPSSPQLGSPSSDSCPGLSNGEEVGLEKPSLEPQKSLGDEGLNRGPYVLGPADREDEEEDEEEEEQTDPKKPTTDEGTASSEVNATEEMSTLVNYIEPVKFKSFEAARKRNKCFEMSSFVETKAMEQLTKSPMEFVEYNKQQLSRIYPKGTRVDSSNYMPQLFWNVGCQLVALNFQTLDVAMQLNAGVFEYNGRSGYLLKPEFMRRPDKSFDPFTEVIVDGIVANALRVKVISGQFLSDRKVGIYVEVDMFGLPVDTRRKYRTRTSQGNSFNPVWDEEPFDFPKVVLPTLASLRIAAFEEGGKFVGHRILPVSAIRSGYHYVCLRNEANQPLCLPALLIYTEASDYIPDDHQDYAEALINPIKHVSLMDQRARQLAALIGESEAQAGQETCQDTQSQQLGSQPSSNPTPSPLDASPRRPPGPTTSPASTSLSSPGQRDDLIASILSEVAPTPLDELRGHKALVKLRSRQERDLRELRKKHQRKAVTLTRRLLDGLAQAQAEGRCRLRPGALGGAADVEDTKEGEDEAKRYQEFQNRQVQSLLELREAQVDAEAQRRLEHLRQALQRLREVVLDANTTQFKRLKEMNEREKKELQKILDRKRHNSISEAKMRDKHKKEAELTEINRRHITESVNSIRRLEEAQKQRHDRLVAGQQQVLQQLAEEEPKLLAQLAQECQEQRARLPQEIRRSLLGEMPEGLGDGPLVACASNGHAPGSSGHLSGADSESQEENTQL
Method in brief: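 Multi-cycle SPR at 25 °C. Peptides at 12.5–200 µM, including a randomized control peptide, in HBS-EP+, injected over active and reference flow cells for 250 s at 5 µL/min, with return to baseline between cycles. Reference-subtracted binding levels were read at the end of injection after baseline subtraction.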

## COc1ccc2c(c1)CC[C@@H]1[C@@H]2CC[C@]2(C)[C@@H](NCCCCCCN3C(=O)C=CC3=O)CC[C@@H]12 [Peptide U73122, 1-(6-((17β-3-methoxyestra-1,3,5(10)-trien-17-yl)amino)hexyl)-1H-pyrrole-2,5-dione]
PLCγ
  SOC activity (ΔFSOC / ΔFTG normalized to vehicle): 55.4 ± 9.4
[1]
  inhibition of BK-induced TRPV1 sensitization (P3 - P2): did not significantly attenuate
PLCβ [2]
  time to reach maximum PLCδ-PH-GFP translocation: does not modify
PLCβ [3]; experiment of Fig. 2B
  inhibition of ACh-induced intracellular Ca2+ response: 40.5 ± 9.4%
PLCβ [3]; experiment of Fig. 2C
  inhibition of ACh-induced intracellular Ca2+ response: 65.4 ± 4.3%
  percentage of ACh-responsive cells normalized to vehicle: 66.7 ± 9.3%
PLCβ [3]; experiment of Fig. 2D
  inhibition of ACh-induced intracellular Ca2+ response: 51.9 ± 7.5%
  percentage of ACh-responsive cells normalized to vehicle: 62.0 ± 12.0%

## Ac-IYSSNV-NH2 [PL2005]
[4]; in different solvents
  solubility: solubility problems in different solvents
[4]; prepared in 0.4% DMSO in extracellular solution
  aqueous solubility: poor aqueous solubility

## Ac-IVSNRYSK-NH2 [randomized PL2204]
PLCβ3
  binding to pulled-down PLCβ3 (SPR): strongly reduced binding levels
